Data: ChEMBL document CHEMBL1125862, “(1S)-1-(aminomethyl)-2-(arylacetyl)-1,2,3,4-tetrahydroisoquinoline and heterocycle-condensed tetrahydropyridine derivatives: members of a novel class of very potent kappa opioid analgesics” (J Med Chem, 1991)

Assays:
Mus musculus [1] = assay: In vivo antinociceptive activity using mouse tail flick test, subcutaneous administration; type: functional
Mus musculus [2] = assay: Phenyl-p-benzoquinone-induced abdominal constriction after subcutaneous administration in mouse (in vivo); type: functional, Abdomen
Outline: (§1)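 Mice given test agent subcutaneously, with 10 animals per dose, then challenged with phenyl-p-benzoquinone. Abdominal constrictions counted over an 8-min observation period. Percentage inhibition calculated as 1 − (T/C) × 100, with T the treated-group mean and C the control-group mean count.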

Mus musculus [3] = assay: In vivo antinociceptive activity in mouse tail flick test following p.o. administration.; type: functional
Mu-type opioid receptor = Mu-type opioid receptor (Cavia porcellus, UniProt P97266); assay: Affinity for opioid receptor mu sites
[4] = biological target: Kappa-type opioid receptor (Cavia porcellus, UniProt P41144); assay: Displacement of [3H]-BRL 52537 from opioid receptor kappa site in guinea pig
Mus musculus [5] = assay: Concentration required for 50% inhibition of abdominal constrictions by phenyl-p-benzoquinone-induced abdominal constriction given sc in mouse.; type: functional, Abdomen; outline: as §1
[6] = Mus musculus, Tail, sc, read-out: ED50
[7] = Mus musculus, Abdomen, sc, read-out: ED50
[8] = Mus musculus, Tail, po, read-out: ED50

Kappa-type opioid receptor, sequence (P41144 whole entry): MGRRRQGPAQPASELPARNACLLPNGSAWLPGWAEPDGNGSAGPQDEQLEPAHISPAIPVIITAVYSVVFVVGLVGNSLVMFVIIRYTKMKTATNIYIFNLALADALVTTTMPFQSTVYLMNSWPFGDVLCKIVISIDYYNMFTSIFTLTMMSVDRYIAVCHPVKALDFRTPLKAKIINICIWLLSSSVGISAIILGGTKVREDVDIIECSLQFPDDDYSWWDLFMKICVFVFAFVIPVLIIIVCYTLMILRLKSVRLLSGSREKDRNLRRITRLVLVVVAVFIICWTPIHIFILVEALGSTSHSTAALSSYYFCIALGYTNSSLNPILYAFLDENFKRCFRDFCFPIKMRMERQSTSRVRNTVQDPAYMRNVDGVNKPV
Mu-type opioid receptor, sequence (P97266 whole entry): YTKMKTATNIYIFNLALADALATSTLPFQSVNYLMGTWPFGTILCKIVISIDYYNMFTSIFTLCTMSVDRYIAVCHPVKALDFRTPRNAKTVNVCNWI

| SMILES | Ki (Mu-type opioid receptor) [nM] | ED50 (Mus musculus [1]; [6]) [µmol/kg] | Ki [4] [nM] | ED50 (Mus musculus [3]; [8]) [µmol/kg] | further results |
| --- | --- | --- | --- | --- | --- |
| O=C(Cc1ccc(Cl)c(Cl)c1)N1CCc2ccccc2C1CN1CCCC1.O=C(O)C(O)C(O)C(=O)O (stereo not drawn) | – | – | – | – | ED50 (Mus musculus [1]): 0.02 µM/kg; ED50 (Mus musculus [2]): 0.017 µM/kg; ED50 (Mus musculus [3]): 0.544 µM/kg |
| O=C(Cc1ccc(C(F)(F)F)cc1)N1CCc2sccc2C1CN1CCCCC1 (stereo not drawn) | 420 | 0.125 | 0.6 | 4.65 | ED50 (Mus musculus [2]; [7]): 0.024 µmol/kg |
| O=C(Cc1ccc(Cl)c(Cl)c1)N1CCc2c([nH]c3ccccc23)C1CN1CCCC1 (stereo not drawn) | > 1000 | > 20 | > 100 | – | – |
| O=C(Cc1ccc(Cl)c(Cl)c1)N1CCc2[nH]c3ccccc3c2C1CN1CCCC1 (stereo not drawn) | > 1000 | > 20 | 100 | – | – |
| O=C(Cc1ccc(C(F)(F)F)cc1)N1CCCC[C@H]1CN1CCCC1 | 2340 | 0.0373 | 0.64 | 3.29 | ED50 (Mus musculus [2]; [7]): 0.099 µmol/kg |
| O=C(Cc1ccc(Cl)c(Cl)c1)N1CCc2ccccc2C1CN1CCCC1 (stereo not drawn) | – | 0.036 | – | 0.626 | ED50 (Mus musculus [2]; [7]): 0.025 µmol/kg |
| O=C(Cc1ccc(Cl)c(Cl)c1)N1CCCC[C@H]1CN1CCCC1 | – | 0.135 | 0.31 | 2.49 | ED50 (Mus musculus [2]; [7]): 0.056 µmol/kg |
| O=C(Cc1ccc(Cl)c(Cl)c1)N1CCc2ccccc2C1CN1CCCCCC1 (stereo not drawn) | – | 0.267 | – | – | ED50 (Mus musculus [2]; [7]): 0.083 µmol/kg |
| O=C(Cc1ccc(Cl)c(Cl)c1)N1CCc2sccc2C1CN1CCCCC1 (stereo not drawn) | 445 | 0.096 | 0.47 | 2.75 | ED50 (Mus musculus [2]; [7]): 0.024 µmol/kg |
| O=C(Cc1ccc(Cl)c(Cl)c1)N1CCc2ccsc2C1CN1CCCC1 (stereo not drawn) | 47 | 0.073 | 0.46 | 1.59 | – |
| O=C(Cc1ccc(Cl)c(Cl)c1)N1Cc2ccccc2CC1CN1CCCC1 (stereo not drawn) | – | 8.23 | – | – | – |
| O=C(Cc1ccc(Cl)c(Cl)c1)N1CCc2sccc2C1CN1CCCC1 (stereo not drawn) | 47.2 | 0.018 | 0.22 | 0.945 | – |
| O=C(Cc1ccc(Cl)c(Cl)c1)N1c2ccccc2CCC1CN1CCCC1 (stereo not drawn) | – | > 20 | – | – | – |
| O=C(Cc1ccc(Cl)c(Cl)c1)N1CCc2ccccc2C1CN1CCC1 (stereo not drawn) | – | 23.2 | – | – | – |
| CN(C)CC1c2ccccc2CCN1C(=O)Cc1ccc(Cl)c(Cl)c1.Cl (racemic) | – | 0.099 | – | 2.88 | ED50 (Mus musculus [5]): 0.127 µM/kg |
| O=C(Cc1ccc([N+](=O)[O-])cc1)N1CCc2ccccc2C1CN1CCCC1 (racemic) | – | 0.038 | – | 0.409 | – |

| SMILES | Ki (Mu-type opioid receptor) [nM] | ED50 (Mus musculus [1]; [6]) [µmol/kg] | Ki [4] [nM] | ED50 (Mus musculus [3]; [8]) [µmol/kg] | further results |
| --- | --- | --- | --- | --- | --- |
| O=C(Cc1ccccc1[N+](=O)[O-])N1CCc2ccccc2C1CN1CCCC1 (racemic) | – | > 21 | – | – | – |
| O=C(Cc1ccc(C(F)(F)F)cc1)N1CCc2ccccc2C1CN1CCCC1 (racemic) | – | 0.074 | – | 0.467 | ED50 (Mus musculus [5]; [7]): 0.027 µmol/kg |
| O=C(Cc1ccc(Cl)c(Cl)c1)N1CCc2ccccc2C1CN1CCCCCCC1 (racemic) | – | > 22 | – | – | – |
| O=C(Cc1ccc(Br)cc1)N1CCc2ccccc2C1CN1CCCC1 (racemic) | – | 0.07 | – | – | – |
| C=CCN(C)CC1c2ccccc2CCN1C(=O)Cc1ccc(Cl)c(Cl)c1 (racemic) | – | 0.521 | – | 6.88 | – |
| CCCN(CCC)CC1c2ccccc2CCN1C(=O)Cc1ccc(Cl)c(Cl)c1 (racemic) | – | > 23 | – | – | – |
| CN(CC1CC1)CC1c2ccccc2CCN1C(=O)Cc1ccc(Cl)c(Cl)c1 (racemic) | – | 3.39 | – | – | – |
| CCN(CC)CC1c2ccccc2CCN1C(=O)Cc1ccc(Cl)c(Cl)c1 (racemic) | – | 0.264 | – | 3.37 | – |
| O=C(Cc1ccc(Cl)c(Cl)c1)N1CCc2ccccc2C1CN1CCCCC1 (racemic) | – | 0.359 | – | 5.16 | ED50 (Mus musculus [2]; [7]): 0.101 µmol/kg |
| O=C(Cc1cccc([N+](=O)[O-])c1)N1CCc2ccccc2C1CN1CCCC1 (racemic) | – | 0.105 | – | 5.26 | – |
| CNCC1c2ccccc2CCN1C(=O)Cc1ccc(Cl)c(Cl)c1 (racemic) | – | > 28 | – | – | – |
| CCO.CN(C)CC1c2ccccc2CCN1C(=O)Cc1ccc(Cl)c(Cl)c1.O=C(O)C(O)C(O)C(=O)O (single isomer, unassigned; (-)) | 293 | – | 0.51 | – | ED50 (Mus musculus [5]): 0.042 µM/kg; ED50 (Mus musculus [1]): 0.075 µM/kg; ED50 (Mus musculus [3]): 2.199 µM/kg |
| O=C(Cc1ccc(C(F)(F)F)cc1)N1CCc2ccccc2C1CN1CCCCC1 (single isomer, unassigned; (-)) | 231 | 0.168 | 0.62 | 3.84 | ED50 (Mus musculus [5]; [7]): 0.06 µmol/kg |
| O=C(Cc1ccc(C(F)(F)F)cc1)N1CCc2ccccc2[C@H]1CN1CCCC1 (stereo in doubt; 30) | 10.7 | – | 0.24 | 0.25 | ED50 (Mus musculus [5]; [7]): 0.015 µmol/kg; ED50 (Mus musculus [1]): 0.032 µM/kg |
| CN1CC[C@]23c4c5ccc(O)c4O[C@H]2[C@@H](O)C=C[C@H]3[C@H]1C5 [MORPHINE] | – | – | – | 32.6 | – |
